# Assay outcomes: PubChem, several laboratories
# Apaf1 inhib: human Apaf-1 inhibition | reconstituted apoptosome caspase-3 activity, DEVD-Rh110 fluorescence | inhibition, % at 20 µM | 330,000 tested, 0.71% active | AID 489030; active = inhibition of at least 40% at 20 µM;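 note: plate controls were DMSO wells for no effect and DEVD-CHO caspase inhibitor wells for full effect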
#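 Material: reconstituted apoptosome with Apaf-1, cytochrome c, caspase-9, procaspase-3, dATP; medium: pH 7.5 Hepes buffer with CHAPS, BSA, DTT; also added: cytochrome c and DEVD-Rh110 substrate; timing: 30 min plus 50 min, RT; signal: Rh110 fluorescence intensity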
# SUMO HTRF inh: inhibitors of human SUMOylation (UBC9) | 290,000 tested, 0.36% active | inhibition, % at 35 µM | HTRF SUMOylation assay, SAE1/SAE2 + UBC9, in vitro; in the data active = inhibition above about 50%, passing the limit was not always enough; inconclusive = no clear call, values can overlap the other calls
# Target sequence (P63279 whole entry, looked up): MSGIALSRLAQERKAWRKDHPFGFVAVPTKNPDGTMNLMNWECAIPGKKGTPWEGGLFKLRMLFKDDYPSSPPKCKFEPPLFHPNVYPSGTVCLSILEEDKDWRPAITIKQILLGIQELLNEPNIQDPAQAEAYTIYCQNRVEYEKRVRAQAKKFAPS
# PAD4 FP inh: inhibitors of human PAD4; Q9UM07; recombinant PAD4, RCA probe fluorescence polarization; 330,000 tested, 0.41% active; inhibition, % at 6.36 µM;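 active = percent inhibition above a cutoff equal to the mean of all tested compounds plus 3 SD, cut at about 15% in these data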;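 note: 0% = PAD4 with RCA probe and DMSO and 100% = probe without PAD4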
# GSTO1 inh: blocks human GSTO1 in RBBP9 counter-screen | P78417 | recombinant GSTO1, activity-based probe fluorescence polarization | inhibition, % at 5.96 µM | 300,000 tested, 1.1% active | AID 1974;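 active = inhibition above the campaign mean inhibition plus 3 SD, cut at about 35% in these data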;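 note: 0% = GSTO1-1 with DMSO and 100% = wells lacking GSTO1-1 enzyme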
# GASC-1 inh: human JMJD2C demethylase inhibition | AID 2099 | Q9H3R0 | inhibition, % at 2.35 µM | 330,000 tested, 0.069% active | GST-JMJD2C(1-420) H3K9me3 demethylation, DELFIA europium;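 active = more than half of a compound's replicate wells show inhibition beyond 50%, single wells judged on their own value; inconclusive = some, but no more than half, of replicates pass 50% inhibition; inactive = no replicate passes 50% inhibition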;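 note: signal counts dimethyl H3K9 product captured on neutravidin plate; 0% = median of DMSO wells and 100% = 0.3 times that DMSO median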
# TDP2 inh: TDP2 (human) inhibition, absorbance primary screen. O95551. recombinant TDP2, T5PNP hydrolysis, p-nitrophenol absorbance 415 nm. inhibition, % at 12.8 µM. 370,000 tested, 0.34% active. AID 720702;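 active = inhibition above the mean of all tested compounds plus 3 SD, set per campaign, cut at about 25% in these data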;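 note: 0% = DMSO with enzyme and 100% = buffer with substrate but no TDP2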
# Target sequence (O95551 whole entry, looked up): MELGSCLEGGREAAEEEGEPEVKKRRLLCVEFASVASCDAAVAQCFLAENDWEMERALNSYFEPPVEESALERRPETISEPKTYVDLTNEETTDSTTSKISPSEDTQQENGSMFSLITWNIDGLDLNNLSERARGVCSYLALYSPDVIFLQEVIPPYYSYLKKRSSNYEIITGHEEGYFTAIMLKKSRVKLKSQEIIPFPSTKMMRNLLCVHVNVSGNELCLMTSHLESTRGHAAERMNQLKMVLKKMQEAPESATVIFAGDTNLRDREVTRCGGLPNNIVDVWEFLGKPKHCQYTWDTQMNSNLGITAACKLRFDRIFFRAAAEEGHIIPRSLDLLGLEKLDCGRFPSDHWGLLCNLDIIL
#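 Test system: human TDP2 enzyme; Input: 120 nM TDP2 per well; Buffer or medium: Mg2+-containing Tris-HCl buffer, pH 7.5; Reagent: 5 mM T5PNP; Dosing: 12.8 µM single point, 1% DMSO; Incubation: reaction 2 h, 37 °C; Detection: p-Nitrophenol epi absorbance; Read-out: % inhibition relative to enzyme-containing and enzyme-free wells; Replicates: single well per compound.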
# Starred values were filed as active, the others as inactive; i = inactive; ? = inconclusive; . = no result shown. This is a sample that favours compounds with a hit; in the whole collection about 1.6% have one here.
SMILES,Apaf1 inhib,SUMO HTRF inh,PAD4 FP inh,GSTO1 inh,GASC-1 inh,TDP2 inh
COc1ccc2c(c1)CNC2CS(=O)(=O)NCC(C)C (stereo not drawn),.,.,.,.,.,-2
O=S1(=O)c2c(NCc3ccco3)cccc2Oc2ccccc2CN1Cc1cn(Cc2ccc(C(F)(F)F)cc2)nn1,.,.,.,.,.,-4
O=C(Nc1cccn(Cc2cccc(F)c2)c1=O)NC1CCCCC1,7,99*,-8,-5,-7,6
CCOC(=O)C1CCN(C(=O)c2ccc3c(c2)NC(=O)/C(=C/c2ccccc2)S3)CC1,28,-6,-2,-84,-7,9
Cn1c(=O)cc(OCCCC(=O)Nc2cc(-c3cn[nH]c3)ccn2)c2ccccc21,.,.,.,.,.,4
O=C(O)COc1ccc(Br)cc1C(c1c(C(=O)O)[nH]c2ccccc12)c1c(C(=O)O)[nH]c2ccccc12,20,24,3,55*,6,.
Cc1ccc(-n2c(SCC(=O)Nc3cccc4ccccc34)nnc2-c2cnccn2)cc1,.,.,.,.,.,-3
CCN(CC)CCN(C(=O)c1ccc2c(c1)CCCC2)c1nc2cc(OC)c(OC)cc2s1,48*,-13,-1,4,-8,.
CCOC(=O)N1CCC(NC(=O)CCCN2C(=O)CSc3ncccc32)CC1,2,21,1,4,1,-9
Cc1c(S(=O)(=O)c2ccccn2)c(N)n(Cc2ccccc2)c1C,18,5,-11,-1,5,-1
Cc1ccc(N=C2N=C(N)c3ccccc32)c(C)c1,-5,-5,2,3,-5,1
CCCCNC(=O)C1(C(=O)c2ccc(OC)cc2)CC(c2ccccc2C(F)(F)F)=NO1 (stereo not drawn),.,.,.,.,.,4
CCOC(=O)N1CCN(C(=O)c2cccn3c(=O)c4cc(Br)ccc4nc23)CC1,8,51*,-6,7,-3,0
COc1cc2c(cc1OC)C(C)=NC1(CCCCC1)C2,-5,59*,0,3,2,3
CCCCNS(=O)(=O)/C=C/c1ccccc1CNC(=O)OC(C)(C)C,.,.,.,.,.,5
CCC(NC(=O)c1ccc2c(c1)c(C)c(C)n2Cc1ccc(-c2ccccc2C#N)cc1)c1ccccc1 (stereo not drawn),.,.,.,.,.,-9
O=C(Nc1cccc(S(=O)(=O)NC2=NCCCCC2)c1)c1cc(-c2ccco2)nc2ccccc12,10,81*,-6,18,4,-11
COc1cc(-c2c(C(=O)c3ccccc3)[nH]c(N)c2C(N)=O)ccc1O,.,.,.,.,.,-10
CC(C)Cn1c(N)c(C(=O)COC(=O)/C=C/c2cccs2)c(=O)n(C)c1=O,6,15,-3,-3,1,13
O=C(CN1C(=O)/C(=C\c2ccco2)SC1=S)Nc1ccc(O)cc1C(=O)O,11,82*,-18,24,?,24
O=C(CCl)Nc1ccc(Oc2cnc3ccccc3n2)cc1,-1,-4,1,86*,8,-8
CC(C)N1CCC2(CC1)C(C#N)=C(N)NC(S)=C2C#N,6,52*,-34,10,-1,.
O=C(NCc1cccc2ccccc12)C1CCCN(c2nc3ccccc3o2)C1 (stereo not drawn),.,.,.,.,.,-18
COc1ccccc1CCn1cnc(-c2cccc(F)c2)c1CC(C)C,.,.,.,.,.,3
COc1ccc(CC2S/C(=N/N=C/c3ccccc3O)NC2=O)cc1 (stereo not drawn),i,58*,-6,-10,10,-5
SMILES,Apaf1 inhib,SUMO HTRF inh,PAD4 FP inh,GSTO1 inh,GASC-1 inh,TDP2 inh
CCCCCCCCN1C(=O)[C@@H](CC(=O)NCCCOC)C[C@@]2(C(=O)OC)C1=C[C@H](C(C)C)O[C@@H]2C1CC1,.,.,.,.,.,-3
CCOC(=O)N1CCC(c2cc(=O)n3[nH]cc(C(=O)OC)c3n2)CC1,10,12,1,9,-3,-5
O=C1c2ccccc2C(=O)C1(O)O,68*,.,11,.,11,.
COC(=O)CCC1NC(=O)C(Cc2c[nH]c3ccccc23)NC(=O)C2CC(=O)OC(C)C(NC(=O)C(C)NC(=O)C3CCCN3C(=O)C3CCCN3C(=O)C(C)NC(C)=O)C(=O)NC(CC(C)C)C(=O)NC(CCCCNC(=O)CCC(C(=O)NC(Cc3ccc(O)cc3)C(=O)O)NC1=O)C(=O)NC(Cc1c[nH]c3ccccc13)C(=O)N1CCCC1C(=O)NC(CO)C(=O)N2 (stereo not drawn),.,.,.,.,.,3
Cc1c(N=Nc2c(-c3ccc([N+](=O)[O-])cc3)[nH]n(C(N)=S)c2=O)cccc1[N+](=O)[O-],.,69*,.,.,.,-6
CN(C(=O)c1ccc(NC(=O)Cc2ccc(NC(=O)C3CCN(C(=O)c4ccccc4)CC3)cc2)cc1)C1CC1,-7,.,-1,.,58*,-5
N=C(N)c1ccc(N)cc1,-1,.,-1,1,.,6
COc1cc(=O)oc(-c2ccccc2)c1C(C)=O,-6,.,2,7,-21,-5
CC(C)c1ccc(-n2nc3ccc(N)cc3n2)cc1,63*,23,-6,1,12,21
NC(N)=Nc1cc2ccccc2c2ccccc12,77*,86*,-7,-2,6,17
O=C(Cc1cccc2ccccc12)N1CCCc2ccccc21,16,17,1,-5,58*,-1
O=C1/C(=C\c2ccco2)CCC/C1=C\c1ccco1,3,52*,-3,6,-3,1
CN(C)CCCn1c(N)c(C#N)c2nc3ccccc3nc21,10,103*,-2,-4,17,14
NC(=S)n1[nH]c(-c2ccc([N+](=O)[O-])cc2)c(N=Nc2cccc([N+](=O)[O-])c2)c1=O,.,59*,.,.,-2,4
COCCNc1c([N+](=O)[O-])c(=O)n(-c2ccccc2)c2ccccc12,-13,-4,3,6,-28,4
CN1C=C/C(=C\c2cc[n+](C)c3ccccc23)c2ccccc21,.,5,.,.,-7,28*
O=C1C(Cl)=C(NCCCN2CCOCC2)C(=O)c2ccccc21,.,.,.,.,.,7
Cn1nccc1NC(=O)Nc1cccc(Br)c1,2,65*,0,0,11,.
C/C(=C\c1ccccc1)C1Nc2cccc3cccc(c23)N1,41*,.,-12,.,3,.
Cc1ccc2c(c1)Oc1ccc(NC(=O)CCl)cc1C(=O)N2,-2,10,0,92*,5,-13
Oc1c(Br)cc(/C=N/n2c(-c3ccccc3)n[nH]c2=S)c(Br)c1O,.,55*,6,-26,14,.
O=C(CCc1ccccc1)N[C@H]1[C@@H](OC(=O)c2cccnc2)CCC[C@]12C(=O)N(Cc1ccccc1)c1ccccc12,.,.,.,.,.,1
O=C(O)/C(=C\c1ccc(Cl)c([N+](=O)[O-])c1)c1ccc(S(=O)(=O)N2CCCCC2)s1,7,39,-1,62*,-15,-2
COC(=O)[C@H](C(C)C)N1CCc2nnn(CC3CCCCC3)c2-c2ccccc2S1(=O)=O,.,.,.,.,.,-1
NC1=CC(=O)c2cccc3cccc1c23,8,13,15*,24,24,.
Nc1c(C(=O)Nc2ccccc2F)sc2nc(-c3ccco3)ccc12,16,57*,-11,-4,-16,2
